Here are results for 14 compounds from PubChem BioAssay.

Assay [1] can be described thus: Her2 expression decrease, cell viability multiplex – SKBR3 breast tumor cells, AlphaScreen, ATP viability, primary screen (AID 461;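 active = Her2 level under about 52% in both replicate screens, with viability over 70% of control, limit read from the data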;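 as to Her2 level: lower value means less Her2 protein in the cells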;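 as to viability: percent of carrier control wells set as 100% viability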). Conditions: SKBR3 Her2 protein level, 18-24 h, measured here: SKBR3 viability, ATP luminescence, at 10 µM. On the technique in general: Alpha assays give light when donor and acceptor beads are brought close together.
Assay [2] addresses Receptor tyrosine-protein kinase erbB-2 (Homo sapiens) (UniProt P04626). The assay is described as above. The conditions noted are these: 18-24 h, at 10 µM, stronger effect = lower value.
Assay [3] in a line: reduced viability of SK-BR-3 breast cancer cells – cell-based, 24 h, human, pilot screen (AID 572;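 active = viability at or below 10% of carrier control in both of two separate runs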;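 also: compound exposure lasted between 18 and 24 h rather than exactly 24 h; 100% = carrier-treated control wells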). Conditions: SK-BR-3 viability, CellTiter-Glo luminescence, at 10 µM, stronger effect = lower value. In general terms: Cellular ATP, detected with luciferase, serves as a proxy for viable cell number.
The nature of assay [4]: HUVEC growth inhibition – cell-based, human, primary screen (AID 575;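 active = viability at or below 30% in both replicate assays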;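 also: 100% = median of untreated cell wells with 0.1% DMSO on each plate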). The conditions noted are these: HUVEC proliferation, CellTiter-Glo luminescence, 72 h; at 10 µM; stronger effect = lower value. In short, it runs like this: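 Test system – primary HUVEC, no more than 12 passages · Dosing – one dose, 10 µM final, 0.1% DMSO · Times – 72 h treatment at 37 °C · Measured by – ATP-based CellTiter-Glo luminescent read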

Assay [5] can be described thus: H69AR cell proliferation blockers – human, duplicate replicates, primary screen (AID 580).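 Also: 100% = mean luminescence of untreated wells and 0% = no signal.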 Conditions: H69AR lung tumor cells viability, ATP luminescence, 72 h; at 10 µM; stronger effect = lower value.
Assay [6] is described as follows: MRP1 drug-resistance reversers in H69AR cells – cell-based, doxorubicin co-treatment, pilot screen (AID 601;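 active = viability loss from added drug above about 55%, and viability with drug at most 40%, in both replicates, limit read from the data, passing the limit was not always enough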). The conditions noted are these: CellTiter-Glo, 72 h, at 10 µM; for differential viability (reversal): stronger effect = higher value.
Assay [7] can be described thus: yeast transport mutant growth inhibition pilot in 384-well plates, post-Golgi transport modulator project (AID 636; in the data active = inhibition above about 31%). Conditions: absorbance 615 nm, about 18 h, stronger effect = higher value.
Assay [8] can be described thus: growth suppression of yeast trafficking mutant, preliminary HTS, modulators of trafficking downstream of Golgi apparatus project, 1536-format plate, OD 615 nm (AID 637; in the data active = inhibition above about 30%). Conditions: yeast transport mutant growth, absorbance 615 nm, 18 h; stronger effect = higher value.
The mark [9] stands for this setting: H69AR cells + 2 uM doxorubicin, measured here: viability with 2 uM doxorubicin, stronger effect = lower value.
The mark [10] stands for this setting: H69AR cells, compound alone cytotoxicity.

Broadly, the viability is a read-out of living cells in per cent, often relative to untreated cells. As a reminder, the inhibition is the change of the read-out against control, counted positive when it falls.

Activity calls are given as the source filed them.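 The calls were made as follows, unless noted: active = viability at or under a set limit in both replicates, limit being median viability minus 3 SD (cut at about 48% in these data, passing the limit was not always enough); inconclusive = at or under the limit in just one replicate; inactive = at or above the limit in both replicates.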

Chain of Receptor tyrosine-protein kinase erbB-2 (Homo sapiens) (P04626 whole entry, looked up): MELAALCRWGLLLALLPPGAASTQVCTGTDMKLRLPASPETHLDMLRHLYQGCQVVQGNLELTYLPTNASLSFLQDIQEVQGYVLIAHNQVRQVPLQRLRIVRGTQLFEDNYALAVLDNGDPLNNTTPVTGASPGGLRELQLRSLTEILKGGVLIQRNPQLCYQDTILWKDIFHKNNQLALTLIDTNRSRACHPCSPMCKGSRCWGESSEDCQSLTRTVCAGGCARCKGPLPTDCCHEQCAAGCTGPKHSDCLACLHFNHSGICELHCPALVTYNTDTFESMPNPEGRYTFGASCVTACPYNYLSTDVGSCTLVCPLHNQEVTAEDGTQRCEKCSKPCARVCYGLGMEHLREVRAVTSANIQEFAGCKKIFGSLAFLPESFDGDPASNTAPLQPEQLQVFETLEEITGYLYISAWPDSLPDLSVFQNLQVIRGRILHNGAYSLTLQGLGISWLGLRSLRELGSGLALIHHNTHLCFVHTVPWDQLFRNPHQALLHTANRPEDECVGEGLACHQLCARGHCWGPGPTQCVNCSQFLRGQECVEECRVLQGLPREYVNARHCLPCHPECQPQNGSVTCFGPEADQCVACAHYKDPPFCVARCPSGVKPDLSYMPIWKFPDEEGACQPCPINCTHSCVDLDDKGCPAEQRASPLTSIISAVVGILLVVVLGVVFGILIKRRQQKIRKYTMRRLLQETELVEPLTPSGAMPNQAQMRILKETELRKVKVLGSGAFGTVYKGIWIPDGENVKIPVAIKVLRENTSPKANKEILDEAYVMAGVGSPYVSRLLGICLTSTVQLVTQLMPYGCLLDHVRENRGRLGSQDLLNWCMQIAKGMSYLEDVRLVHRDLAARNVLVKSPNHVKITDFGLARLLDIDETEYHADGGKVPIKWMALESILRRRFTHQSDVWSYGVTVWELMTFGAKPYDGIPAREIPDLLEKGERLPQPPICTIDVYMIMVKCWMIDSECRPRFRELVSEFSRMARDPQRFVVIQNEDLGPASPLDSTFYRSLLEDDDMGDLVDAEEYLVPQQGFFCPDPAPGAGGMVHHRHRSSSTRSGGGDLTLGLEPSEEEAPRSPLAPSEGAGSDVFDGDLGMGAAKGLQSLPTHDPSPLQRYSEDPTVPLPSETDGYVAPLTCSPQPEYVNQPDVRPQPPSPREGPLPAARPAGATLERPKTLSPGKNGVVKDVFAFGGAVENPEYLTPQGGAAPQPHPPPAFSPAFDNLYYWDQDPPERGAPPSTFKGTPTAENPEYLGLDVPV

Turning to `COc1ccc(Nc2nc(OC)nc(N3CCN(c4ccc(OC)cc4)CC3)n2)cc1`, the viability in assay [1] was 123%; in assay [3], 123% (inactive); in assay [4], 66.7% (inactive); in assay [5] it was 71.3% (inactive); in assay [6] (setting [9]), 77%; in assay [6] (setting [10]), 71.3%. For the same compound, the Her2 level in assay [2] is 98% (inactive). Moreover, in assay [6] (H69AR cells + 2 uM doxorubicin), the differential viability (reversal) was -5.71% (inactive). Besides, the results for the inhibition in assay [7] and in assay [8] were -6.27% (inactive) and -3.06% (inactive), respectively.
Consider `CCOc1ccc(N(C(C)=O)C2C=CS(=O)(=O)C2)cc1` (stereo not given), for which the viability was 91.5% in assay [1]; 91.5% (inactive) in assay [3]; 95.7% (inactive) in assay [4]; 94.9% (inactive) in assay [5]; 92.4% in assay [6] (setting [9]); 94.9% in assay [6] (setting [10]). Further, in assay [2], the Her2 level is 90.5% (inactive). The differential viability (reversal) in assay [6] (H69AR cells + 2 uM doxorubicin) is 2.48% (inactive). Moreover, the inhibition in assay [7] is -1.87% (inactive); in assay [8] it was 0.33% (inactive).
Regarding `COc1ccc(C2CC(c3ccccc3)Nc3nc(NC(=O)c4cccs4)nn32)cc1` (stereo not given), the viability in assay [1] is 81.5%; in assay [3], 81.5% (inactive); in assay [4], 83.3% (inactive); in assay [5], 88.3% (inactive); in assay [6] (setting [9]), 83.4%; in assay [6] (setting [10]) it was 88.3%. In assay [2], the Her2 level is 94.5% (inactive). In addition, the differential viability (reversal) in assay [6] (H69AR cells + 2 uM doxorubicin) is 4.87% (inactive). The inhibition was -1.69% (inactive) in assay [7] and -5.08% (inactive) in assay [8].
On to `COC(=O)C1=C(C)OC(N)=C(C#N)C1c1ccccc1` (stereo not given), for which the viability in assay [1] is 94.5%; in assay [3], 94.5% (inactive); in assay [4] it was 102% (inactive); in assay [5], 94% (inactive); in assay [6] (setting [9]) it was 82%; in assay [6] (setting [10]) it was 94%. For the same compound, the Her2 level in assay [2] was 77% (inactive). The differential viability (reversal) in assay [6] (H69AR cells + 2 uM doxorubicin) was 12.1% (inactive). Further, the inhibition in assay [7] was -1.18% (inactive); in assay [8], -9.82% (inactive).
On to `O=C(O)c1cc(=O)cc(C(=O)O)[nH]1`, for which the viability in assay [1] is 80.5%; in assay [3], 80.5% (inactive); in assay [4] it was 102% (inactive); in assay [5], 105% (inactive); in assay [6] (setting [9]), 92.7%; in assay [6] (setting [10]), 105%. Moreover, the Her2 level in assay [2] was 91.5% (inactive). Besides, the differential viability (reversal) in assay [6] (H69AR cells + 2 uM doxorubicin) is 12.5% (inactive). Besides, the results for the inhibition in assay [7] and in assay [8] were 0% (inactive) and 22.9% (inactive), respectively.
In the case of `COc1ccc(OC)c(C(=O)COC(=O)c2cc(C)oc2C)c1`, the viability in assay [1] is 112%; in assay [3] it was 112% (inactive); in assay [4], 62.9% (inactive); in assay [5] it was 92.7% (inactive); in assay [6] (setting [9]) it was 87.9%; in assay [6] (setting [10]) it was 92.7%. Besides, the Her2 level in assay [2] was 71% (inactive). For the same compound, the differential viability (reversal) in assay [6] (H69AR cells + 2 uM doxorubicin) is 4.87% (inactive). In addition, the inhibition is -7.33% (inactive) in assay [7] and -4.92% (inactive) in assay [8].
As for `Cc1ccc(-c2nn3c(=O)c(C)nnc3s2)cc1`, the viability is 112% in assay [1]; 112% (inactive) in assay [3]; 112% (inactive) in assay [4]; 104% (inactive) in assay [5]; 90.9% in assay [6] (setting [9]); 104% in assay [6] (setting [10]). Moreover, in assay [2], the Her2 level is 112% (inactive). Further, the differential viability (reversal) in assay [6] (H69AR cells + 2 uM doxorubicin) is 12.8% (inactive). The inhibition in assay [7] is -2.97% (inactive); in assay [8] it was -5% (inactive).
`O=C(NCCO)c1cccc2c1C(=O)c1ccccc1-2`: the viability was 97.5% in assay [1]; 97.5% (inactive) in assay [3]; 98.4% (inactive) in assay [4]; 101% (inactive) in assay [5]; 85.8% in assay [6] (setting [9]); 101% in assay [6] (setting [10]). Moreover, in assay [2], the Her2 level was 95.5% (inactive). The differential viability (reversal) in assay [6] (H69AR cells + 2 uM doxorubicin) is 15.4% (inactive). Moreover, the inhibition was -6.4% (inactive) in assay [7] and -1.48% (inactive) in assay [8].
In the case of `COC(=O)c1cc(Br)c(=O)n(-c2ccc(OC)cc2)c1`, the viability in assay [1] was 96.5%; in assay [3], 96.5% (inactive); in assay [4], 100% (inactive); in assay [5], 94.5% (inactive); in assay [6] (setting [9]), 86.8%; in assay [6] (setting [10]) it was 94.5%. Also, in assay [2], the Her2 level is 93.5% (inactive). In addition, the differential viability (reversal) in assay [6] (H69AR cells + 2 uM doxorubicin) was 7.62% (inactive). The inhibition was -2.8% (inactive) in assay [7] and 0.65% (inactive) in assay [8].
Consider `O=C(CCN1C(=O)C2C3C=CC(C3)C2C1=O)NCCc1ccccc1Cl` (stereo not given), for which the viability was 95% in assay [1]; 95% (inactive) in assay [3]; 94.2% (inactive) in assay [4]; 95.2% (inactive) in assay [5]; 84.7% in assay [6] (setting [9]); 95.2% in assay [6] (setting [10]). In addition, in assay [2], the Her2 level was 68.5% (inactive). Besides, in assay [6] (H69AR cells + 2 uM doxorubicin), the differential viability (reversal) was 10.5% (inactive). The inhibition is -6.49% (inactive) in assay [7] and -5.08% (inactive) in assay [8].
For `c1ccc(-n2c(Sc3cnccn3)nnc2-c2cccs2)cc1`, the viability in assay [1] was 114%; in assay [3] it was 114% (inactive); in assay [4], 89.1% (inactive); in assay [5], 95.8% (inactive); in assay [6] (setting [9]), 88.5%; in assay [6] (setting [10]), 95.8%. Besides, in assay [2], the Her2 level is 109% (inactive). For the same compound, the differential viability (reversal) in assay [6] (H69AR cells + 2 uM doxorubicin) was 7.33% (inactive). For the same compound, the inhibition in assay [7] was -5.41% (inactive); in assay [8] it was -3.49% (inactive).
On to `Cc1ccccc1NC(=O)C1Cc2ccccc2C(=O)O1` (stereo not given), for which the viability is 134% in assay [1]; 134% (inactive) in assay [3]; 116% (inactive) in assay [4]; 98.7% (inactive) in assay [5]; 91.2% in assay [6] (setting [9]); 98.7% in assay [6] (setting [10]). In addition, in assay [2], the Her2 level was 112% (inactive). For the same compound, the differential viability (reversal) in assay [6] (H69AR cells + 2 uM doxorubicin) is 7.54% (inactive). In addition, the values for the inhibition in assay [7] and in assay [8] were -4.93% (inactive) and 3.23% (inactive), respectively.
As to `Cc1ccc(S(=O)(=O)N(CC(=O)N2CCC(C(N)=O)CC2)c2cccc(C(F)(F)F)c2)cc1`, the viability in assay [1] is 99.5%; in assay [3], 99.5% (inactive); in assay [4], 87.8% (inactive); in assay [5] it was 82.9% (inactive); in assay [6] (setting [9]) it was 89.4%; in assay [6] (setting [10]), 82.9%. For the same compound, in assay [2], the Her2 level is 120% (inactive). In assay [6] (H69AR cells + 2 uM doxorubicin), the differential viability (reversal) is -6.52% (inactive). Also, the inhibition in assay [7] is -3.33% (inactive); in assay [8], 5% (inactive).
With `CN=Cc1cc(-c2ccccc2)sc1O`, the viability is 82% in assay [1]; 82% (inactive) in assay [3]; 102% (inactive) in assay [4]; 90% (inactive) in assay [5]; 77% in assay [6] (setting [9]); 90% in assay [6] (setting [10]). For the same compound, the Her2 level in assay [2] is 102% (inactive). The differential viability (reversal) in assay [6] (H69AR cells + 2 uM doxorubicin) was 13% (inactive). For the same compound, the inhibition in assay [7] was 0.41% (inactive); in assay [8] it was 32.7% (active).
